Source: PubChem BioAssay
Records with an inconclusive call do not appear.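 Rule for the calls, unless noted: active = RAM network inhibition above 8.4% in each of two replicates, 3 SD over the compound average; inconclusive = above 8.4% inhibition in only one replicate; inactive = 8.4% inhibition or less in each replicate.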

How the values were obtained:
[1] = S. cerevisiae growth inhibition in permissive medium (OD615), pilot counter-assay for S. cerevisiae lifespan shortening project, permissive growth control (AID 705;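 active = growth inhibition above 25% in both replicates, a cutoff set 3 SD above the mean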); conditions: OD615, 24 h, at 10 µM, hits give high values
Method in brief: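 Material: engineered DeaD yeast; compound dosing: one dose 10 µM, DMSO 0.25% final; measure: yeast growth inhibition indicated by reduced 24 h OD615; detection: OD615 turbidity read; incubation: cells pre-grown 4 h, then 24 h compound exposure, 30 °C humidified; medium: permissive synthetic complete medium with raffinose and galactose carbon sources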

[2] = S. cerevisiae growth inhibition in restrictive medium, OD615, pilot screen, restrictive growth control, yeast lifespan reduction project (AID 706;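 active = growth inhibition above a set limit, 3 SD over mean compound inhibition, in both replicates, cut at about 43% in these data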;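 note: modified DeaD lifespan yeast strain shifted to restrictive glucose medium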); conditions: OD615, 48 h, at 10 µM, hits give high values
Method in brief: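 material = engineered S. cerevisiae DeaD strain | medium = glucose-based CSMM-D restrictive medium | times = 4 h pre-incubation, 48 h exposure at 30 °C | technique = OD615 absorbance reading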

[3] = doxorubicin toxicity protection in MRP-1 cells – H69AR cells, CellTiter-Glo, duplicate, MRP-1 activator project, pilot screen (AID 807;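 active = viability increase at or above a cutoff of the median across tested compounds plus 3 SD, cut at about 8.5% in these data, passing the limit was not always enough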;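 note: compound pretreatment 18-22 h then 72 h combined with doxorubicin; 0% = doxorubicin alone and 100% = vehicle without doxorubicin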); conditions: H69AR viability with doxorubicin, CellTiter-Glo luminescence; at 10 µM; hits give high values
[4] = viability of HCT116 without oncogenic beta-catenin – human colon tumor cells, pilot screen (AID 823;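 active = cell viability at or below a set limit in both duplicate runs, the limit being the all-compound median minus 4 SD, cut at about 23% in these data, passing the limit was not always enough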;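 note: 0% = wells killed by 20 µM Hyamine and 100% = untreated DMSO cell wells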); conditions: HCT116 beta-catenin knockout viability, CellTiter-Glo, 60 h; at 10 µM; hits give low values
[5] = viability of PTEN-null HCT116 cells – cell-based, HCT116 clonal line, CellTiter-Glo, pilot screen (AID 824;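 active = viability at or below 27.92% in each of two runs, the all-compound median minus 4 SD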;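 note: 0% = 20 µM Hyamine control and 100% = vehicle cell control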); conditions: HCT116 PTEN-deleted viability, 60 h, at 10 µM, hits give low values
[6] = RAM pathway blockade in budding yeast – dse1pr::URA3 reporter, 5-FOA selection, pilot screen (AID 869;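 active = inhibition over a set limit, the all-compound mean plus 3 SD, in both replicate runs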;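 note: 0% = DMSO wells with no growth and 100% = 10 µM 1-NA-PP1 with full growth; RAM network block rescues cells from 5-FOA so hits raise OD615 growth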); conditions: S. cerevisiae dse1pr::URA3 5-FOA growth, OD615, 2 d; at 10 µM; hits give high values; strain carries analog-sensitive mutant Cbk1 kinase
[7] = RAM signaling pathway blockade in yeast – S. cerevisiae, Pdr1DBD-CYC8 efflux-inhibited sensitized strain, primary screen (AID 1298);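 note: 0% = DMSO untreated cells without growth and 100% = 10 µM 1-NA-PP1 full growth; higher means more yeast growth rescued from 5-FOA killing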; conditions: S. cerevisiae cbk1-as DSE1-URA3 strain, 5-FOA growth OD615, 2 d; at 50 µM; hits give high values

CC(C)C(=O)N=c1sc2cc(F)cc(F)c2n1C
inactive: growth inhibition [1] -9.84% | growth inhibition [2] -0.65% | viability increase [3] -1.28% | viability [4] 94.1% | viability [5] 99% | inhibition [6] 0.01% | RAM network inhibition [7] 0.96%

CCc1nc(C)cn1S(=O)(=O)c1cc(C)c(OC)cc1C
inactive: growth inhibition [1] -0.385% | growth inhibition [2] 0.98% | viability increase [3] 0.56% | viability [4] 102% | viability [5] 103% | inhibition [6] 1.69% | RAM network inhibition [7] 12.1%

COC(=O)c1ccc(NC(=O)Cn2nc(SC)n(N)c2=S)cc1
inactive: growth inhibition [1] -11.2% | growth inhibition [2] -14.1% | viability increase [3] -0.99% | viability [4] 98% | viability [5] 99.3% | inhibition [6] 1.85% | RAM network inhibition [7] 7.07%

c1ccc(N(c2ccccc2)c2nc(N3CCOCC3)nc(N3CCOCC3)n2)cc1
inactive: growth inhibition [1] 4.5% | growth inhibition [2] -1.27% | viability increase [3] -3.09% | viability [4] 92.2% | viability [5] 89.9% | inhibition [6] 4.5% | RAM network inhibition [7] 3.75%

O=C(Nc1cc(=O)c2ccccc2o1)N1CCOCC1
inactive: growth inhibition [1] 1.73% | growth inhibition [2] -7.41% | viability increase [3] -2.39% | viability [4] 103% | viability [5] 103% | inhibition [6] 2.6% | RAM network inhibition [7] 1.4%

CCCS(=O)(=O)N1CCn2c(nc3ccccc32)C1
inactive: growth inhibition [1] 0.585% | growth inhibition [2] -2.62% | viability increase [3] -0.37% | viability [4] 106% | viability [5] 102% | inhibition [6] 2.19% | RAM network inhibition [7] 2.93%

Cc1ccc(-c2nc(C#N)c(NCCN3CCCCC3)o2)cc1
inactive: growth inhibition [1] 12.4% | growth inhibition [2] -1.35% | viability increase [3] -3.34% | viability [4] 92.5% | viability [5] 92.5% | inhibition [6] 1.4% | RAM network inhibition [7] -1.13%

COc1ccc(NC(=O)CSc2nnc(Cn3c(=O)sc4ccccc43)n2C)cc1
inactive: growth inhibition [1] -3.85% | growth inhibition [2] 7.49% | viability increase [3] -4.99% | viability [4] 111% | viability [5] 98.4% | inhibition [6] 2.43% | RAM network inhibition [7] 1.51%

Cn1cc(SCC(=O)NCc2ccc3c(c2)OCO3)c2ccccc21
inactive: growth inhibition [1] 4.09% | growth inhibition [2] -1.53% | viability increase [3] -4.24% | viability [4] 98.3% | viability [5] 95.1% | inhibition [6] 1.17% | RAM network inhibition [7] 4.4%

NC(=O)C1CCN(c2ncnc3c2c(-c2ccccc2)cn3-c2ccccc2)CC1
inactive: growth inhibition [1] -2.17% | growth inhibition [2] 8.02% | viability increase [3] -4.62% | viability [4] 81.3% | viability [5] 81.9% | inhibition [6] -0.35% | RAM network inhibition [7] 3.9%

CC(CCc1ccccc1)NC(=O)CN1CCOc2ccccc21 (stereo not drawn)
inactive: growth inhibition [1] -7.73% | growth inhibition [2] -1.32% | viability increase [3] -5.58% | viability [4] 84.1% | viability [5] 83.1% | inhibition [6] 0.595% | RAM network inhibition [7] 3.72%

Nc1ccccc1SCc1cn2cccnc2n1
inactive: growth inhibition [1] 1.29% | growth inhibition [2] 12% | viability increase [3] -2.43% | viability [4] 109% | viability [5] 98% | inhibition [6] 2.13% | RAM network inhibition [7] 3.55%

O=C1CCCc2sccc2N1
inactive: growth inhibition [1] -6.83% | growth inhibition [2] -3.71% | viability increase [3] -1.57% | viability [4] 106% | viability [5] 96.9% | inhibition [6] 0.26% | RAM network inhibition [7] 2.15%

C=CCSC1=NC(N)=C(C#N)C2(CCCCC2)C1C(N)=O (stereo not drawn)
inactive: growth inhibition [1] -4.98% | growth inhibition [2] 2.22% | viability increase [3] -1.39% | viability [4] 92.5% | viability [5] 96.6% | inhibition [6] 0.77% | RAM network inhibition [7] 2.04%
